Experimental data taken from ChEMBL document CHEMBL1955847, “2-Morpholinoisoflav-3-enes as flexible intermediates in the synthesis of phenoxodiol, isophenoxodiol, equol and analogues: vasorelaxant properties, estrogen receptor binding and Rho/RhoA kinase pathway inhibition” (Bioorg Med Chem, 2012).
Calls of active or inactive are those of the source. No cut-off for these calls is given here.

How the values were obtained:
Aorta [1] = assay: Vasorelaxant activity in Sprague-Dawley rat thoracic aorta assessed as inhibition of phenylephirne-induced contraction; type: functional, tissue-based
In short: (§1)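 Aortic rings 2–3 mm long from male Sprague-Dawley rats were bathed in Krebs-bicarbonate at 37 °C, pH 7.4, aerated with 95% O2/5% CO2, and equilibrated 1 h at 1 g resting tension. Rings were maximally contracted with KPSS (122.7 mM KCl) and re-equilibrated, then given submaximal phenylephrine. Endothelium was checked with acetylcholine, and cumulative concentration-response curves were run. DMSO was at most 0.1%. n = 3–5.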

Estrogen receptor = target: T1, Estrogen receptor (Rattus norvegicus, UniProt P06211); assay: Displacement of [3H]estradiol from rat uterine cytosolic estrogen receptor
T1 sequence (P06211 whole entry): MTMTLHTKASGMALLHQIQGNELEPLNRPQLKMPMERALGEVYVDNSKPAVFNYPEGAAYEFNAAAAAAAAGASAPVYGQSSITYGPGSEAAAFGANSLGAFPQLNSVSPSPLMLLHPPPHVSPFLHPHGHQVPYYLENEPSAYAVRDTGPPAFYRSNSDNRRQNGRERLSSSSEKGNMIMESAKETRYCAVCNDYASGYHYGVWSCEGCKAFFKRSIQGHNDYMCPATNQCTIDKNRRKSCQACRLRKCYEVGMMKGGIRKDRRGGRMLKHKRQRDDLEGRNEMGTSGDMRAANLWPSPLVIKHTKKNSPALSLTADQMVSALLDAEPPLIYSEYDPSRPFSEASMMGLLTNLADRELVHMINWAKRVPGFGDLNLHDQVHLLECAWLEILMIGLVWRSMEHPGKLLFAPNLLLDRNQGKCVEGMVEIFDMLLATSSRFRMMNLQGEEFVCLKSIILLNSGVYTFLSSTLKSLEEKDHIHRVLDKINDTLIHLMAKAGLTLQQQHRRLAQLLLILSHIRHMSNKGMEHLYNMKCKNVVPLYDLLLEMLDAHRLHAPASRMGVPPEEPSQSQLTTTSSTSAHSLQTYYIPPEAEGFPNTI
In short: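 Rat uterine cytosol incubated with 0.2 nM [3H]-estradiol in 10 mM Tris (pH 7.4, 1.5 mM EDTA, 10% w/v glycerol, 1 mM PMSF), with and without ICI 182,780 to define binding. Compounds were made from 10 mM DMSO stocks and diluted into buffer, giving 0.1% v/v DMSO at the top concentration and in all lower dilutions.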

Aorta [2] = assay: Vasorelaxant activity in Sprague-Dawley rat thoracic aorta assessed as inhibition of U46619-induced GTP RhoA level at 100 uM pretreated for 30 mins measured after 45 mins by spectrometric analysis; type: functional, tissue-based
In short: (§2)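 Male Sprague-Dawley thoracic aortic rings were denuded of endothelium and pretreated 30 min with compound, flavone or vehicle, then contracted with 30 nM U46619. Rings were snap-frozen in liquid N2 and homogenized in lysis buffer, then spun at 12,000g for 15 min at 4 °C. Supernatant was run in a RhoA G-LISA with HRP detection and absorbance read at 490 nm. Triplicate.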

Aorta [3] = assay: Vasorelaxant activity in Sprague-Dawley rat thoracic aorta assessed as inhibition of U46619-induced vascular tension at 100 uM pretreated for 30 mins; type: functional, tissue-based
In short: (§3)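 Male Sprague-Dawley thoracic aortic rings were held in Krebs-bicarbonate at 37 °C, pH 7.4, gassed with 95% O2/5% CO2. Rings were pretreated 30 min with compound or vehicle, then contracted with 30 nM U46619, and vascular tension was recorded. Final DMSO was 0.1%. n = 2, run in duplicate.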

Aorta [4] = assay: Vasorelaxant activity in Sprague-Dawley rat thoracic aorta assessed as inhibition of phenylephirne-induced contraction at highest concentration; type: functional, tissue-based; in short: as §1
Aorta [5] = assay: Vasorelaxant activity in Sprague-Dawley rat thoracic aorta assessed as inhibition of phenylephirne-induced contraction in presence of 0.1 uM estrogen receptor antagonist ICI 182780; type: functional, tissue-based
Aorta [6] = assay: Vasorelaxant activity in Sprague-Dawley rat thoracic aorta assessed as inhibition of U46619-induced vascular tension at 300 uM pretreated for 30 mins; type: functional, tissue-based; in short: as §3
Aorta [7] = assay: Vasorelaxant activity in Sprague-Dawley rat thoracic aorta assessed as inhibition of U46619-induced GTP RhoA level at 300 uM pretreated for 30 mins measured after 45 mins by spectrometric analysis; type: functional, tissue-based; in short: as §2

Row | SMILES | Activity (Aorta [1]) | IC50 (Estrogen receptor) [µM] | Activity (Aorta [2]) | Activity (Aorta [3]) | pIC50 (Estrogen receptor) | Activity (Aorta [4]) | Activity (Aorta [5]) | Activity (Aorta [6]) | Activity (Aorta [7])
1 | Oc1ccc(C2=COc3cc(O)ccc3C2)cc1 [ISOPHENOXODIOL] | Dose-dependent effect | 0.234 | – | – | – | – | – | – | –
2 | Oc1ccc(C2COc3cc(O)ccc3C2)cc1 (racemic) | Dose-dependent effect | 1.66 | Active | Active | – | – | – | – | –
3 | c1ccc(C2COc3ccccc3C2)cc1 (stereo unspecified) | – | – | Active | Active | > 5 | Active | inactive | – | –
4 | Oc1ccc2c(c1)OCC(c1ccccc1)C2 (stereo unspecified) | Dose-dependent effect | 3.63 | Active | Active | – | – | – | – | –
5 | C[C@]12CC[C@@H]3c4ccc(O)cc4C[C@@H](CCCCCCCCC[S+]([O-])CCCC(F)(F)C(F)(F)F)[C@H]3[C@@H]1CC[C@@H]2O (stereo partly specified) [FULVESTRANT] | – | 0.00589 | – | – | – | – | – | – | –
6 | Oc1ccc(C2COc3ccccc3C2)cc1 (stereo unspecified) | Dose-dependent effect | 7.59 | Active | Active | – | – | – | – | –
7 | O=c1cc(-c2ccccc2)oc2ccccc12 | – | – | – | – | – | – | – | Active | Active
8 | Oc1ccc(C2=Cc3ccc(O)cc3OC2)cc1 [IDRONOXIL] | Dose-dependent effect | 0.661 | Active | Active | – | – | – | – | –
